Results on 14 compounds are retold here after ChEMBL document CHEMBL4251566 (Eur J Med Chem, 2018).

Usually IC50 stands for the point on the concentration scale where inhibition reaches its midpoint.

Molecules are shown by their SMILES.

Data set [1] has as its target Tyrosine-protein kinase BTK (Homo sapiens, UniProt Q06187). Briefly: Inhibition of recombinant full-length N-terminal His-tagged human BTK expressed in baculovirus infected Sf9 insect cells using Poly(4:1 Glu,Tyr) peptide substrate incubated for 60 mins by ADP-Glo luminescence assay.
The target of data set [2] is T1, Tyrosine-protein kinase JAK3 (Homo sapiens, UniProt P52333).
T1 sequence (P52333 whole entry): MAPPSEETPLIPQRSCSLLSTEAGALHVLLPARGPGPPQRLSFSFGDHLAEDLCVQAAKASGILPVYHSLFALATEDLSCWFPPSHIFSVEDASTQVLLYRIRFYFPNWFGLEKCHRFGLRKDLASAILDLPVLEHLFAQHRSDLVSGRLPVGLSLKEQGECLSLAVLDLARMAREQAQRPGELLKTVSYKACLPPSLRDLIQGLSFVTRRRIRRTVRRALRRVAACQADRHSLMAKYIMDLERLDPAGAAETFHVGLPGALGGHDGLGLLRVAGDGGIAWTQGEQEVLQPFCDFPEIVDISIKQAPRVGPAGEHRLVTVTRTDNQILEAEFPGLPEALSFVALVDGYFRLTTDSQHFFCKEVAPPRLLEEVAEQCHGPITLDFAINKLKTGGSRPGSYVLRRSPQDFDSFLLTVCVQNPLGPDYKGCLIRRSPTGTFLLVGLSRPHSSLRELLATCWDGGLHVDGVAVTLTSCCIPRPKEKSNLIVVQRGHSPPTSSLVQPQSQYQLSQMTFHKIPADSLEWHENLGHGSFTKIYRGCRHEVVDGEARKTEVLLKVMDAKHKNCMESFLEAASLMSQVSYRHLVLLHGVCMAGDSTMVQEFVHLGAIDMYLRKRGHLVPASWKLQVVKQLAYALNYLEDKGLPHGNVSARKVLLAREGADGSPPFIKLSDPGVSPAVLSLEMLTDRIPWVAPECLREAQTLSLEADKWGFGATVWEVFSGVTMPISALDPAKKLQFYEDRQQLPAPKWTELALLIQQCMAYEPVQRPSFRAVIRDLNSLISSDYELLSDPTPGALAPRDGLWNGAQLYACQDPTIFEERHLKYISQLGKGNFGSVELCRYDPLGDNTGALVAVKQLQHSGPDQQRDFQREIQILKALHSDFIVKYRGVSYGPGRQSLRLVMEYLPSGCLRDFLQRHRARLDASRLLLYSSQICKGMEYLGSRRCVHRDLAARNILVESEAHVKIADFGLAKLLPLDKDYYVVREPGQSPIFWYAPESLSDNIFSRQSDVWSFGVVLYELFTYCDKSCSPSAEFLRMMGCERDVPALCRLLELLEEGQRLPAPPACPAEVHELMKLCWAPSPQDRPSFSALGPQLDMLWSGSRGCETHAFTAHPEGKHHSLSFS
Briefly: Inhibition of recombinant N-terminal GST-tagged human JAK3 (781 to end residues) expressed in baculovirus infected Sf9 insect cells using Poly(4:1 Glu,Tyr) peptide substrate incubated for 60 mins by ADP-Glo luminescence assay. In outline:
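ADP-Glo luminescent kinase assay. The kinase reaction ran 60 min at room temperature in 1× kinase buffer. ADP-Glo reagent was added to stop the reaction and deplete ATP, followed by 40 min at room temperature. Detection reagent then converted ADP to ATP for a luciferase readout, followed by 30 min at room temperature. Luminescence was integrated over 0.5–1 s, and IC50 came from curve fitting.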
Background: ADP-Glo first removes unused ATP, then detects ADP through luciferase.

Data set [3] relates to Ramos. Nature of the data set: Antiproliferative activity against human Ramos cells after 72 hrs by CCK-8 assay.
The subject of a further data set is Raji. Nature of the data set: Antiproliferative activity against human Raji cells after 72 hrs by CCK-8 assay. Type of data set: functional, cell-based. Summed up: (§1)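 CCK-8 viability assay. Cells were seeded at 3000/well in RPMI-1640 with 10% FBS at 37 °C, 5% CO2, for 4 h before treatment. Exposure was 72 h at five concentrations (1.25, 5, 10, 20, 40 µM), each in five replicates. Absorbance was read at 450 nm. IC50 came from dose-response curves, as the mean of at least three separate experiments.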
(Tetrazolium dyes change colour on reduction, which living cells bring about.)

The subject of the next data set is NAMALVA. Nature of the data set: Antiproliferative activity against human NAMALWA cells after 72 hrs by CCK-8 assay. Type of data set: functional, cell-based. In outline: as §1
For another data set, the system named is PBMC. Nature of the data set: Cytotoxicity against human PBMCs assessed as induction of morphological changes at <10 uM after 24 hrs by AO/PI staining-based phase contrast microscopy. Type of data set: cell-based.
Data set [4] concerns Ramos. Briefly: Induction of apoptosis in human Ramos cells assessed as necrotic cells at 10 uM after 72 hrs by Annexin V-FITC/propidium iodide staining based flow cytometry (reference value: 0.7%). It is filed as functional. On the technique in general: In flow cytometry, cells or beads pass a laser one at a time.
Data set [5] has as its system Ramos. Nature of the data set: Induction of apoptosis in human Ramos cells assessed as early apoptotic cells at 10 uM after 72 hrs by Annexin V-FITC/propidium iodide staining based flow cytometry (reference value: 0.0%). It is filed as functional.
Data set [6] deals with Ramos. Briefly: Induction of apoptosis in human Ramos cells assessed as viable cells at 10 uM after 72 hrs by Annexin V-FITC/propidium iodide staining based flow cytometry (reference value: 98.7%). It is filed as functional. The settings on record: read-out: Activity.
Data set [7] deals with Ramos. Briefly: Induction of apoptosis in human Ramos cells assessed as total apoptosis rate at 10 uM after 72 hrs by Annexin V-FITC/propidium iodide staining based flow cytometry relative to control.
Data set [8] has as its system Ramos. Nature of the data set: Induction of apoptosis in human Ramos cells assessed as late apoptotic cells at 10 uM after 72 hrs by Annexin V-FITC/propidium iodide staining based flow cytometry (reference value: 0.5%). It is filed as functional.

Tyrosine-protein kinase BTK, sequence (Q06187 whole entry): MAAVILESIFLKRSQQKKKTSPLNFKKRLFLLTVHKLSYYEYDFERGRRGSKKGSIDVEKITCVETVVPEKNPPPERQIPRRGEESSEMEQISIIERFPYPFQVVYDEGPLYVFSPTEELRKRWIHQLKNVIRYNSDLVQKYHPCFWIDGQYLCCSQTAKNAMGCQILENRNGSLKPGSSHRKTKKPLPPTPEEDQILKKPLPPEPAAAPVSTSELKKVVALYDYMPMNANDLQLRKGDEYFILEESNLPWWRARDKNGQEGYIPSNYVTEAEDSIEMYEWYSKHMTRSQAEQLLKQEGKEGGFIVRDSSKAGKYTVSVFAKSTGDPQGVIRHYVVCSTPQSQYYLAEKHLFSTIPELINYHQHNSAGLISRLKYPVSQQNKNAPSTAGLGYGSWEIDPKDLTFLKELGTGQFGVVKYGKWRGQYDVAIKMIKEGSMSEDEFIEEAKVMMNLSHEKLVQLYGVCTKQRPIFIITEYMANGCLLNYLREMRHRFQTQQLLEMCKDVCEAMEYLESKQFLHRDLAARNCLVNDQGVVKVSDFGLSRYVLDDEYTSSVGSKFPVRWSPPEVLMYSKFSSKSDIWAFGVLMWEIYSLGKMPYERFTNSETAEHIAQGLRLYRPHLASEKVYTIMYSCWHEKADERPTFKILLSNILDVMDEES

For `C=CC(=O)Nc1cccc(Nc2nc(Nc3ccc(OCCCN4CCN(C)CC4)cc3C)ncc2Cl)c1`, the IC50 in data set [1] came out at 0.0817 µM; in data set [2] it was 0.0911 µM; in the data set on Ramos [3] it was 22.6 µM; in the data set with Raji, 25 µM; in the data set on NAMALVA it was 24.6 µM.

For the compound `C=CC(=O)Nc1cccc(Nc2nc(Nc3ccc(OCC(=O)N4CCOCC4)cc3)ncc2Cl)c1`, the IC50 came out at 0.001 µM in data set [1]; 0.00139 µM in data set [2]; 25.6 µM in the data set on Ramos [3]; 5.68 µM with Raji; 4.42 µM in the data set on NAMALVA.

Turning to `C=CC(=O)Nc1cccc(Nc2nc(Nc3ccc(OCCCN4CCN(CC)CC4)c(Cl)c3)ncc2Cl)c1`, the IC50 was 0.0005 µM in data set [1]; 0.00091 µM in data set [2]; 5.72 µM in the data set with Ramos [3]; 11.4 µM in the data set with Raji; 2.41 µM with NAMALVA.

As for `C=CC(=O)Nc1cccc(Nc2nc(Nc3ccc(OCCCN4CCOCC4)c(Cl)c3)ncc2Cl)c1`, the IC50 in data set [1] amounted to 0.0007 µM; in data set [2] it was 0.00106 µM; with Ramos [3], 2 µM; in the data set with Raji, 22.5 µM; in the data set with NAMALVA, 19.4 µM.

In the case of `C=CC(=O)Nc1cccc(Nc2nc(Nc3ccc(OC)c(OCCCN4CCOCC4)c3)ncc2F)c1`, the IC50 worked out at 0.0007 µM in data set [1]; 0.00095 µM in data set [2]; 11.3 µM with Ramos [3]; 13.9 µM with Raji; 3.17 µM in the data set on NAMALVA.

Regarding `C=CC(=O)N1CCC[C@@H](n2nc(-c3ccc(Oc4ccccc4)cc3)c3c(N)ncnc32)C1` [IBRUTINIB], the IC50 in the data set with Ramos [3] is 6.62 µM; with Raji, 20.9 µM; in the data set with NAMALVA, 10.5 µM. For the same compound, the Activity in the data set with PBMC was 50%; in the data set on Ramos [4] it was 0.1%; with Ramos [5], 37%; in the data set on Ramos [7], 47.9%. Also, in the data set on Ramos [6], the viability at 10 µM was 52%.

Regarding `C=CC(=O)Nc1cccc(Nc2nc(Nc3ccc(OCC(=O)N4CCOCC4)c(OC)c3)ncc2Cl)c1`, the IC50 is 0.0105 µM in data set [1]; 0.0216 µM in [2]; greater than 40 µM with Ramos [3]; 22.5 µM in the data set on Raji; 17.2 µM with NAMALVA.

On to `C=CC(=O)Nc1cccc(Nc2nc(Nc3ccc(OCCCN4CCOCC4)cc3C)ncc2Cl)c1`, for which the IC50 in [1] is 0.0893 µM; in data set [2] it was greater than 0.1 µM; in the data set with Ramos [3], 18.7 µM; with Raji, 25.5 µM; in the data set on NAMALVA, 28 µM.

Take `C=CC(=O)Nc1cccc(Nc2nc(Nc3ccc(OCCCN4CCN(CC)CC4)cc3C)ncc2F)c1`: the IC50 is 0.09 µM in [1]; greater than 0.1 µM in data set [2]; 18.5 µM in the data set on Ramos [3]; 26 µM with Raji; 26.6 µM in the data set on NAMALVA.

Take `C=CC(=O)Nc1cccc(Nc2nc(Nc3ccc(OCC(=O)N4CCOCC4)c(OC)c3)ncc2F)c1`: the IC50 in data set [1] was 0.0171 µM; in data set [2] it was 0.0112 µM; with Ramos [3] it was greater than 40 µM; with Raji, 11.2 µM; in the data set on NAMALVA, 15 µM.

For the compound `C=CC(=O)Nc1cccc(Nc2nc(Nc3ccc(OC)c(OCCCN4CCOCC4)c3)ncc2Cl)c1`, the IC50 was 0.0008 µM in data set [1]; 0.00069 µM in [2]; 7.31 µM in the data set on Ramos [3]; 3.86 µM in the data set with Raji; 5.17 µM with NAMALVA.

In the case of `C=CC(=O)Nc1cccc(Nc2nc(Nc3ccc(OCCOC)cc3)ncc2F)c1` [SPEBRUTINIB], the IC50 turned out to be 0.0225 µM in data set [2], 14.2 µM with Ramos [3], 25.3 µM in the data set with Raji and 3.42 µM in the data set on NAMALVA. Besides, the Activity with Ramos [4] turned out to be 4.3%; in the data set with Ramos [8], 20.4%; in the data set on Ramos [5] it was 21.1%; in the data set with Ramos [7] it was 41.5%. Besides, the viability at 10 µM with Ramos [6] turned out to be 54.2%.

Regarding `C=CC(=O)Nc1cccc(Nc2nc(Nc3ccc(OCCCN4CCOCC4)c(OC)c3)ncc2Cl)c1`, the IC50 in data set [1] stood at 0.0313 µM; in [2], 0.00677 µM; in the data set on Ramos [3], 2.49 µM; with Raji it was 5.92 µM; with NAMALVA it was 14.4 µM.

Consider `C=CC(=O)Nc1cccc(Nc2nc(Nc3ccc(OCCCN4CCN(CC)CC4)cc3C)ncc2Cl)c1`, for which the IC50 is greater than 0.1 µM in [1]; greater than 0.1 µM in data set [2]; 14.4 µM in the data set with Ramos [3]; 35.3 µM with Raji; 35.2 µM with NAMALVA.
